# RGS4 inh: inhibitors of human RGS4; P49798; HEK293 M3R/RGS4 inducible, Fluo-4 calcium flux; active compounds read high; triggered by carbachol at its EC20; B-score at 10 µM; 310,000 tested, 0.45% active; AID 463165;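 active = B-score, a plate-corrected calcium signal, over three deviations above library mean, with baseline fluorescence within five deviations of library mean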;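 also: RGS4 expression induced by doxycycline in cells with stable M3 receptor; B-score is computed from the integrated fluorescence ratio over baseline after carbachol; higher B-score means a larger calcium signal and so more RGS4 inhibition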
# Target sequence (P49798 whole entry, looked up): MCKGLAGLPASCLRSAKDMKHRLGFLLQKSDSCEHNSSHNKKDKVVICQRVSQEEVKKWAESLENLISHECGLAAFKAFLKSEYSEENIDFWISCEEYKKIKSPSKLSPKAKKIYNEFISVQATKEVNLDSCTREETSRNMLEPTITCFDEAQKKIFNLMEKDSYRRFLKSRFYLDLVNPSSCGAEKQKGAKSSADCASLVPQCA
# MrgX1 antag: antagonists of human MrgX1 receptor; AID 588676; MRGX1-HEK293 calcium flux, Fluo-4, BAM8-22 antagonism; active compounds read low; Q96LB2; B-score at 10 µM; 310,000 tested, 1.3% active;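 active = calcium-response B-score plate-corrected more than 3 library SD below zero, starting fluorescence within 5 deviations, no agonist response on first addition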;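 also: peak minus trough fluorescence over baseline after final BAM8-22 challenge near maximal dose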
# Target sequence (Q96LB2 whole entry, looked up): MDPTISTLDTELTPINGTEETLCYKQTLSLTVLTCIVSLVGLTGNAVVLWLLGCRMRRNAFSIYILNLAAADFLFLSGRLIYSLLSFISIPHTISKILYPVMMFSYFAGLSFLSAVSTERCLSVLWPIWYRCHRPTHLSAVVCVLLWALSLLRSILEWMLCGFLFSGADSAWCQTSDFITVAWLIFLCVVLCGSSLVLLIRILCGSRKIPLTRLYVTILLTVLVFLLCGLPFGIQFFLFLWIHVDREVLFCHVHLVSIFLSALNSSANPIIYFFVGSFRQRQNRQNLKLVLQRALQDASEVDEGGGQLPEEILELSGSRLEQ
# RGS4 pot: RGS4 potentiation or activation | HEK293 M3R/inducible RGS4, carbachol calcium flux Fluo4; active compounds read low | B-score at 10 µM | 310,000 tested, 0.92% active;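 active = B-score of the integrated calcium signal more than 4 SD below the library mean, with starting fluorescence not abnormally high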;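 also: negative B-score means reduced calcium response which marks RGS4 activation or potentiation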
#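 Material: M3R-expressing HEK293 line, RGS4 induced by doxycycline | Schedule: Overnight RGS4 induction, 30 min dye load 37 °C, 20 min compound RT | Measured by: Fluo4 fluorescence kinetic imaging of calcium | Read-out: Integrated calcium ratio converted to B score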
# MrgX1 ag: activates human MrgX1 receptor signaling. Q96LB2. MrgX1-HEK293 cells, Fluo-4 calcium fluorescence, agonist mode; active compounds read high. B-score at 10 µM. 310,000 tested, 0.44% active. AID 588627;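 active = calcium response B-score plate-corrected fluorescence ratio at least 3 library SD, with starting fluorescence B-score inside 5 SD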
#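 Test system: HEK293 cells stably expressing human MrgX1 receptor; amount: 15,000 cells per well; doses: compound delivered in addition one of three; times: overnight plating before 1 h dye loading; detection: Fluo-4 NW calcium-flux fluorescence, kinetic read; read-out basis: B-scored fluorescence response ratio; controls: positive and negative controls per plate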
# MrgX1 allo act: human MrgX1 positive allosteric modulation, primary screen | MrgX1-HEK293, Fluo-4 calcium flux, FDSS; active compounds read high | B-score at 10 µM | 310,000 tested, 0.63% active | AID 588675;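 active = plate-corrected calcium response at least 3 library SD above typical, normal starting fluorescence, not activating the receptor alone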;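 also: compound read alongside a low EC10 to EC30 dose of BAM8-22 agonist; peak minus trough fluorescence over baseline measured at the second addition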
# RGS4 act valid: confirmation of RGS4 activators; HEK293 M3R/RGS4 inducible, carbachol calcium flux Fluo4; AID 602282; shares compounds with RGS4 pot; inhibition, % at 10 µM; 1,100 tested, 89% active;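 active = inhibition above 3 SD of the buffer control wells, cut at about 41% in these data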;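 also: signal is the integrated peak-minus-minimum Fluo4 fluorescence over baseline ratio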
# RGS4 act ctr: activity in cells without induced RGS4 expression; HEK293 M3R non-induced RGS4, Fluo4 calcium flux; after carbachol challenge at its EC90; shares compounds with RGS4 pot; 1,100 tested, 82% active; inhibition, % at 10 µM;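 active = inhibition exceeding 3 SD of buffer-only control wells, cut at about 26% in these data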;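 also: percent drop in integrated peak-minus-baseline over baseline Fluo4 ratio after carbachol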
# Numbers stand for hits; – = inactive; · = not tested or not shown. Most compounds without a hit are left out; they make up all but 3.5% or so of the library.
SMILES,RGS4 inh,MrgX1 antag,RGS4 pot,MrgX1 ag,MrgX1 allo act,RGS4 act valid,RGS4 act ctr
CCNC(=S)N(Cc1cc2cc(C)c(C)cc2[nH]c1=O)C1CCCC1,–,–,–,–,–,·,·
CCCCOc1ccccc1Cn1c(=O)oc2ccc(C)cc21,–,–,-7.7,–,–,92,91
Cc1c(C(=O)N2CCN(c3ccc(F)cc3)CC2)sc2ncnc(N3CCN(c4ccccn4)CC3)c12,–,–,-8.9,–,–,92,84
O=C(c1ccc2c(Cl)c3c(nc2c1)CCCC3)N1CCN(c2ccc(F)cc2)CC1,–,–,-9.2,–,–,92,86
O=C(O)CCn1cc(/C=C/C(=O)c2ccc(Cl)cc2)c(-c2ccc(Br)cc2)n1,·,–,·,–,–,·,·
CN1/C(=C\C(=O)Nc2ccc(Cl)cc2)C(C)(C)c2ccccc21,–,–,-9.7,–,–,92,95
COc1ccc(-c2nc(N3CCCC3)[nH]c(=O)c2C#N)cc1,–,–,–,–,–,·,·
Fc1cccc(-c2cc3nc4c(c(NCc5ccco5)n3n2)CCCC4)c1,–,–,-8.1,–,–,86,45
O=c1c2c(nc3n1CCCCC3)-c1ccccc1CC21CCCC1,–,–,-11,–,–,93,94
COc1ccc(CCNC(=O)c2cccc3c2C(=O)N(C2CCCCC2)C3)cc1OC,–,–,-8.1,–,–,64,–
O=C(C1CCCN1S(=O)(=O)c1cccc2nsnc12)N1CCCCCC1 (centres undefined),–,–,–,–,–,·,·
NS(=O)(=O)c1ccc(CCNC(=O)CNS(=O)(=O)c2cccc(Br)c2)cc1,–,–,–,–,–,·,·
COc1ccccc1NC(=O)c1[nH]c(C)c(C(C)=O)c1C,·,–,·,–,–,·,·
CCNc1nc(NC(C)(C)C)nc(N2CCCC2)n1,–,–,-9,–,–,82,47
Cc1ccc(Oc2ccc(NC(=O)Cn3ccsc3=N)cc2)cc1,–,–,-8.8,45,–,89,52
CC(C)C(O)(C#CCN1CCCCCC1)c1ccccc1 (centres undefined),–,–,-11,–,–,94,87
C(#Cc1ccccc1)CN1CCCCC1,–,–,–,–,–,·,·
COC(=O)/C=C1/SC(=NC(=O)c2cccc([N+](=O)[O-])c2)NC1=O,–,–,–,–,–,·,·
Cc1cc(OCCn2cncn2)ccc1[N+](=O)[O-],–,–,–,–,–,·,·
Cc1cc(Br)ccc1OCCCCN1CCC(C)CC1,–,–,-8.5,–,–,89,64
O=S(=O)(Nc1ncccn1)c1ccc(F)cc1,–,–,–,–,–,·,·
Cc1cc(S(=O)(=O)/N=C(\N)c2ccc(C(N)=O)cc2)cc(C)c1F,–,–,–,–,–,·,·
Clc1ccc(COc2cccc(CNCc3ccncc3)c2)cc1,–,–,–,–,–,·,·
O=P(Cc1cc(Br)cc(Br)c1OCCO)(c1ccccc1)c1ccccc1,–,–,–,–,–,·,·
S=c1[nH]nc(-c2n[nH]c3c2CCC3)n1/N=C/C=C/c1ccco1,–,–,-9.1,–,–,89,58
SMILES,RGS4 inh,MrgX1 antag,RGS4 pot,MrgX1 ag,MrgX1 allo act,RGS4 act valid,RGS4 act ctr
Cc1[nH]c2ccccc2c1Cc1n[nH]c(=S)n1C,–,–,-8.2,–,–,–,–
O=C(CNCCC1=CCCCC1)Nc1ccc(N2CCCCCC2)cc1,–,–,-10.4,–,–,94.0,91.8
CCOC(=O)c1c(C)nc2c(c1-c1cc(OC)ccc1OC)C(=O)c1ccccc1-2,–,–,–,–,–,·,·
COc1ccc(OC)c(S(=O)(=O)N2CCN(c3ccccc3)CC2)c1,–,–,–,–,–,·,·
Cc1ccc(C(=O)NC(=S)Nc2ccc(CN3CCCCC3)cc2)c(C)c1,–,–,-7.6,–,–,82,84
O=C(NCc1ccncc1)C1CCCN(S(=O)(=O)c2cc(Cl)ccc2Cl)C1 (centres undefined),–,–,–,–,–,·,·
CN(C(=O)c1ccc(S(=O)(=O)N2CCCC2)cc1)C1CCS(=O)(=O)C1 (centres undefined),–,–,–,–,–,·,·
Fc1ccc(-n2nnc(-c3cnc4ccccc4c3)n2)cc1,–,–,–,–,–,·,·
Cc1ccc(Cl)cc1NC(=O)COC(=O)c1ccc(N2CCCC2)c([N+](=O)[O-])c1,–,–,–,–,–,·,·
COc1ccc2nc(C)cc(SCC(=O)N/N=C/c3ccc(O)c(O)c3)c2c1,–,–,-13,–,–,–,–
CSCCC(=O)N(C)CC1CCCN(CCc2cccc(C(F)(F)F)c2)C1 (centres undefined),–,–,–,–,–,·,·
CCOC(=O)C1CCCN(C(=O)c2cn(-c3ccccc3)nc2-c2cccnc2)C1 (centres undefined),–,–,–,–,–,·,·
O=C(Nc1ccccc1Cl)C1C2CCC3C(CCC21)C3(Cl)Cl (centres undefined),–,–,–,–,–,·,·
OC(CN1CCCCC1)CN(c1ccccc1)c1ccccc1 (centres undefined),–,–,-9.8,–,–,90,58
CN(CC1CCCN(CCc2cccc(C(F)(F)F)c2)C1)C(=O)c1cc2ccccc2o1 (centres undefined),–,·,-12,·,·,92,74
CCOC(=O)C(=CNc1ccc(NC2=NCC(C)(C)S2)cc1)C(=O)OCC,–,–,-11,–,–,79,84
N#C/C(=C\c1c[nH]c2ccccc12)C(=O)NC1CCCC1,–,–,–,–,–,·,·
COc1ccc(C(=O)OCCN2C(=O)c3ccccc3C2=O)cc1,–,–,-8.67,–,–,40.0,83.8
Cc1cccc(OCC(=O)N/N=C/c2sc(=O)n(Cc3cccc(C(=O)O)c3)c2Cl)c1,–,–,–,–,–,·,·
COc1ccc(C(=O)N/N=C/c2ccc3cccc(OCc4ccccc4)c3n2)cc1,–,–,-11,–,–,91,47
COc1ccc(-c2csc3ncnc(N4CCN(Cc5ccccc5)CC4)c23)cc1,–,–,-7.7,–,–,–,–
Cc1cccc(N2CCN(C(=O)c3ccc(Cl)c(NC4=NC5CS(=O)(=O)CC5S4)c3)CC2C)c1 (centres undefined),–,–,-8.5,–,–,–,–
O=c1cc(N2CCCCC2)c(-c2ccccc2)nn1Cc1cccc(Cl)c1,–,–,–,–,–,·,·
CCc1[nH]nc2c1C1(C(=O)N(Cc3ccccc3)c3ccccc31)C(C#N)=C(N)O2 (centres undefined),–,–,–,–,–,·,·
COc1ccc(S(=O)(=O)NCC2CCC(C(=O)N3CCC4(CC3)OCCO4)CC2)cc1 (centres undefined),–,·,–,·,·,·,·
Cc1nc2c(o1)CCc1ccccc1C2N1CCN(C)CC1 (centres undefined),–,–,-11,–,–,95,91

# Source: PubChem BioAssay (Johns Hopkins Ion Channel Center)
